In ChEMBL document CHEMBL1156908, “Characterization of tunable piperidine and piperazine carbamates as inhibitors of endocannabinoid hydrolases” (J Med Chem, 2010):
Calls of active or inactive are those of the source. The rule behind the calls is not given here.

Legend:
[1] = target: T1, Patatin-like phospholipase domain-containing protein 6 (Mus musculus) (UniProt Q3TRM4); assay: Inhibition of NTE in mouse brain membrane at 100 uM; type: cell membranes
T1 sequence (whole entry): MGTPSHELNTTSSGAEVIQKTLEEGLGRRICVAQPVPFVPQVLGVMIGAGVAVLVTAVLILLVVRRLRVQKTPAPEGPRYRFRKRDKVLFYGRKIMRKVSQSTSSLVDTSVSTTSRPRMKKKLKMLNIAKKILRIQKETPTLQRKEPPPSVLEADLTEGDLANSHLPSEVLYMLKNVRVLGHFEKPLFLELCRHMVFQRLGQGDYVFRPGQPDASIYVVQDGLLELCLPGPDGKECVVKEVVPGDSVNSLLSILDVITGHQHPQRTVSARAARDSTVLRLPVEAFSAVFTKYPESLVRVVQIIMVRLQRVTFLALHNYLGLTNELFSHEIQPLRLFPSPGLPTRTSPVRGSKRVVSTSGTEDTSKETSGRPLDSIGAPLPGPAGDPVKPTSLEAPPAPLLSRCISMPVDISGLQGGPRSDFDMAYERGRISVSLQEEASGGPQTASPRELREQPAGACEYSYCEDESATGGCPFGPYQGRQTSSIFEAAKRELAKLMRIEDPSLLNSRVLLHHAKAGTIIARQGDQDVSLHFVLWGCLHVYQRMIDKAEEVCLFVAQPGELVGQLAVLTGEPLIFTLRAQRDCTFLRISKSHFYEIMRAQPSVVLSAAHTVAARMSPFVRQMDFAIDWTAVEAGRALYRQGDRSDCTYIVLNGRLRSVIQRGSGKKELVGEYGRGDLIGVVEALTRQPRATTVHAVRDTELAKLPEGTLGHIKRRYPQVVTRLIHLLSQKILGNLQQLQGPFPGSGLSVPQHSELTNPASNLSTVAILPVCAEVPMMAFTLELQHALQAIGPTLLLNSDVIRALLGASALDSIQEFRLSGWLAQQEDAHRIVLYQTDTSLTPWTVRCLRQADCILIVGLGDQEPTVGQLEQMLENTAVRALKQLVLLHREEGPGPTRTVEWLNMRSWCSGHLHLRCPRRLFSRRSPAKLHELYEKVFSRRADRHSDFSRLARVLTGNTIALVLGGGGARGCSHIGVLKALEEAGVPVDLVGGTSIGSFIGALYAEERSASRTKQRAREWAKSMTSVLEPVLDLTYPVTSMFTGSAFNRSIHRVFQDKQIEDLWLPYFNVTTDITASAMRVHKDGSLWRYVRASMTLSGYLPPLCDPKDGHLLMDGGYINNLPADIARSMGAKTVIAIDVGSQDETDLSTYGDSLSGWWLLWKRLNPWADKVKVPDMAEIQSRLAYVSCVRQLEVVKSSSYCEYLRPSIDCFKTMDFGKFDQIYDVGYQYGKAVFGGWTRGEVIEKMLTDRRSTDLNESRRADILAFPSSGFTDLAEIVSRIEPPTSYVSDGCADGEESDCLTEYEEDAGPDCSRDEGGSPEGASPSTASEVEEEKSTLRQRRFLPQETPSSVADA
Procedure, shortened: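 Competitive ABPP on mouse brain membrane proteome at 1 mg/ml in PBS. Inhibitor at 100 μM for 30 min at 37°C, then FP-rhodamine 1 μM final for 30 min at 25°C. SDS-PAGE and in-gel fluorescence scanning. Percent loss of NTE band labeling.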

[2] = target: T2, Fatty-acid amide hydrolase 1 (Mus musculus, UniProt O08914); assay: Inhibition of FAAH in mouse brain membrane; type: cell membranes
T2 sequence (O08914 whole entry): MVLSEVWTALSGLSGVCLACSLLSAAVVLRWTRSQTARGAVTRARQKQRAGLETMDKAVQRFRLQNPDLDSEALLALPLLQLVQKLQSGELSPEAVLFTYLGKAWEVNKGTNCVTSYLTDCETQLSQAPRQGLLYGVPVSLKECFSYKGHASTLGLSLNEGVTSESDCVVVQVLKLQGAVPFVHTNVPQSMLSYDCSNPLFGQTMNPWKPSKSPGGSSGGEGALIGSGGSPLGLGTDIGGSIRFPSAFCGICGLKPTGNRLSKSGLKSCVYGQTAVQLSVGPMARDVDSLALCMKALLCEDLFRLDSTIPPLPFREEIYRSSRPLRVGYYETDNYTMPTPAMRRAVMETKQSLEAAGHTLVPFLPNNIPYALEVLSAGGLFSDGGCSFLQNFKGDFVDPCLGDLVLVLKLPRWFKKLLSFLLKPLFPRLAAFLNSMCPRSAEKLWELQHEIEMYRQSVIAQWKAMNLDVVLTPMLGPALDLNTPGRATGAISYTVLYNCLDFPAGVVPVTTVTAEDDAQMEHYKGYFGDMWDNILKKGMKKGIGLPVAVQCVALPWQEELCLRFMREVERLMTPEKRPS
Procedure, shortened: (§1)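 Mouse brain membrane fraction (Dounce homogenized in PBS pH 7.5, 1,400 × g debris spin, 64,000 × g 45 min pellet, resuspended) at 1 mg/ml in PBS. Inhibitor preincubated 30 min at 37°C, then FP-rhodamine 1 μM final for 30 min at 25°C. SDS-PAGE with in-gel fluorescence scanning. IC50 from fitted integrated band intensities, mean of at least triplicates.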

[3] = target: T3, Patatin-like phospholipase domain-containing protein 6 (Mus musculus, UniProt Q3TRM4); assay: Inhibition of NTE in mouse brain membrane; type: cell membranes; procedure, shortened: as §1
T3 sequence (Q3TRM4 whole entry): T1 sequence (whole entry)

[4] = target: T4, Monoacylglycerol lipase ABHD6 (Mus musculus, UniProt Q8R2Y0); assay: Inhibition of ABHD6 in mouse brain membrane; type: cell membranes; procedure, shortened: as §1
T4 sequence (Q8R2Y0 whole entry): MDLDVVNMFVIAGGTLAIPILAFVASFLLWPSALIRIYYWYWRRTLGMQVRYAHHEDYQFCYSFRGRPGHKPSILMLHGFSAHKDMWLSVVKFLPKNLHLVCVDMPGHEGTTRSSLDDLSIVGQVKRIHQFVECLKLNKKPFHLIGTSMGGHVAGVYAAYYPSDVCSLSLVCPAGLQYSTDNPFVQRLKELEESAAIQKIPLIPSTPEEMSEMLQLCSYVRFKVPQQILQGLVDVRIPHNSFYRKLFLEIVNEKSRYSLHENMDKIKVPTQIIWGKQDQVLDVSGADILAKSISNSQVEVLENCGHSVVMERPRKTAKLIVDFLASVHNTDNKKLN

Monoglyceride lipase = target: T5, Monoglyceride lipase (Mus musculus, UniProt O35678); assay: Inhibition of MAGL in mouse brain membrane; type: cell membranes; procedure, shortened: as §1
T5 sequence (O35678 whole entry): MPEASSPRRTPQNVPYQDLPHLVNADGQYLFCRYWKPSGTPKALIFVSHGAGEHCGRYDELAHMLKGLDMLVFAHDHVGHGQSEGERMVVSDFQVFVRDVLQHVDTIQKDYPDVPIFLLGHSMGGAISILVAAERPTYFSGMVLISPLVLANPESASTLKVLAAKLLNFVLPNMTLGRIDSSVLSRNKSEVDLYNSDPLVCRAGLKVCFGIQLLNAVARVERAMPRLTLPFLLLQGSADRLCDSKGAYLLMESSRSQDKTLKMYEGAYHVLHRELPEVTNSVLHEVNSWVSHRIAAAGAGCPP

Mus musculus [5] = assay: Toxicity in mouse assessed as death at 20 mg/kg, ip for 6 days; type: organism-based; parameters: dose 20 mg/kg, route intraperitoneal; details: in vivo, 144 h
Mus musculus [6] = assay: In vivo inhibition of FAAH in mouse at 20 mg/kg, ip; type: functional, organism-based; parameters: dose 20 mg/kg
Mus musculus [7] = assay: In vivo inhibition of MAGL in mouse at 20 mg/kg, ip; type: functional, organism-based; parameters: dose 20 mg/kg
Mus musculus [8] = assay: In vivo inhibition of FAAH in mouse at 100 mg/kg, po; type: functional, organism-based; parameters: dose 100 mg/kg
Mus musculus [9] = assay: In vivo inhibition of MAGL in mouse at 100 mg/kg, po; type: functional, organism-based; parameters: dose 100 mg/kg

SMILES | inhibition [1] [%] | IC50 [2] [nM] | IC50 [3] [nM] | IC50 [4] [nM] | IC50 (Monoglyceride lipase) [nM] | Activity (Mus musculus [5]) | Activity (Mus musculus [6]) | Activity (Mus musculus [7]) | Activity (Mus musculus [8]) | Activity (Mus musculus [9])
O=C(Oc1ccc([N+](=O)[O-])cc1)N1CCN(Cc2ccc(-c3ccccc3OC(F)(F)F)o2)CC1 | 81 | 5 | 570 | 180 | 70 | – | – | – | – | –
COc1ccc(Oc2cccc(CN3CCN(C(=O)Oc4ccc([N+](=O)[O-])cc4)CC3)c2)cc1 | 60 | 90 | 2900 | 460 | 130 | – | – | – | – | –
O=C(Oc1ccc([N+](=O)[O-])cc1)N1CCN(Cc2cccc(Oc3cccc(C(F)(F)F)c3)c2)CC1 | 57 | 5 | 14400 | 320 | 300 | – | – | – | – | –
O=C(Oc1ccc([N+](=O)[O-])cc1)N1CCN(Cc2cccc(Oc3cc(Cl)cc(Cl)c3)c2)CC1 | 0 | > 100000 | > 100000 | > 100000 | > 100000 | – | – | – | – | –
O=C(Oc1ccc([N+](=O)[O-])cc1)N1CCN(Cc2cc(Br)ccc2O)CC1 | 73 | 720 | 3240 | 130 | 90 | – | – | – | – | –
O=C(Oc1ccc([N+](=O)[O-])cc1)N1CCN(Cc2cccc(Oc3ccccc3)c2)CC1 | 50 | 13 | > 50000 | 50 | – | Non-toxic | inactive | inactive | inactive | inactive
O=C(Oc1ccc([N+](=O)[O-])cc1)N1CCN(Cc2cccc(Oc3ccccn3)c2)CC1 | 73 | 40 | 1270 | 60 | 50 | – | – | – | – | –
